A short description of series [1]: melting temperature; fluorescence melt of hairpins on a sequencing array, two-state fit, raised by 9.35 °C to match UV melts. Conditions: sodium 0.088 M. A digest of the protocol:
(§1)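 Melting temperature and folding enthalpy were obtained by bootstrapped two-state fitting. Fits used Cy3 fluorescence of library hairpins with annealed Cy3 and quencher oligos on a sequenced MiSeq flow cell, imaged in 50 mM Na-HEPES pH 8.0, 25 mM NaCl in 2.5 °C steps up to 60 °C and normalised to pre-quench Cy3 and control constructs. Four replicates were combined by inverse-variance weighting, and fitted temperatures were raised by 9.35 °C to match UV melts.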

The nature of series [2]: folding enthalpy; higher = less favourable; fluorescence melt of hairpins on a sequencing array, two-state fit. The following applies: sodium 0.088 M. A digest of the protocol: as §1

On to GAAAGCCGAAAGGCTTC (((.(((....)))))), for which the Tm in series [1] stood at 50.2 °C. The folding enthalpy in series [2] was -9.06 kcal/mol.
Taken in the same sequence, the figures for GAAAGCGAAAGCTATTTC ((((((....)))..))) were 25.2 °C and -11.8 kcal/mol.
For the sequence GAAAGCGAAAGCTGCTTC ((((((....)))..))), the Tm in series [1] is 42.9 °C. The folding enthalpy in series [2] was -19.4 kcal/mol.
Turning to GAAAGCGAAAGCTTATTC ((((((....)))..))), in series [1], the Tm was 32.7 °C. The folding enthalpy in series [2] is -10.9 kcal/mol.
As for GAAAGCGAAAGCTTCTTC ((((((....)))..))), the Tm in series [1] was 53.5 °C. Also, in series [2], the folding enthalpy is -24.5 kcal/mol.
With GAAAGCGCGAAAGCGTTC (((..(((....)))))), the Tm in series [1] amounted to 28.3 °C. Further, the folding enthalpy in series [2] was -7.58 kcal/mol.
Regarding GAAAGCGGAAACGCCTTC (((.(((....))).))), the Tm in series [1] was 34.1 °C. Also, the folding enthalpy in series [2] is -18.4 kcal/mol.
For GAAAGGCGAAAGCCATTC (((.(((....))).))), the Tm in series [1] came to 41.4 °C. Moreover, the folding enthalpy in series [2] is -16.5 kcal/mol.
Consider GAAAGGGGAAACCTTTTC ((((.((....)).)))), for which the Tm in series [1] worked out at 34.2 °C. In series [2], the folding enthalpy is -27.1 kcal/mol.
Take GAAAGTGGAAACACCTTC (((.(((....))).))): the Tm in series [1] worked out at 28.8 °C. The folding enthalpy in series [2] was -9.58 kcal/mol.
As for GAAAGTGGAAACACTTCC (.(((((....))))).), the Tm in series [1] was determined as 33.7 °C. Besides, in series [2], the folding enthalpy was -16.6 kcal/mol.
Taken in the same sequence, the figures for GAAATAGCGAAAGCTTTC (((..(((....)))))) were 28.6 °C and -11.8 kcal/mol.
The matching figures for GAAATAGGAAACTGTTTC ((((.((....)).)))): 36.1 °C and -21.3 kcal/mol.
With GAAATCACGAAAGTGTTC (((..(((....)))))), the Tm in series [1] stood at 20.8 °C. In addition, the folding enthalpy in series [2] was -9 kcal/mol.
Turning to GAAATCCGAAAGGACTTC (((.(((....))).))), the Tm in series [1] turned out to be 37.6 °C. Also, the folding enthalpy in series [2] was -29.8 kcal/mol.
Take GAAATGGGAAACTATTTC (((((.(....).))))): the Tm in series [1] worked out at 33.7 °C. The folding enthalpy in series [2] was -23 kcal/mol.
The matching figures for GAAATTGGAAACAATTTC (((((((....))))))): 51.3 °C and -35.8 kcal/mol.
In the case of GAACAACCGAAAGGTTTC (((..(((....)))))), the Tm in series [1] came out at 29.3 °C. For the same sequence, the folding enthalpy in series [2] is -9.63 kcal/mol.
For the sequence GAACAACGAAAGTTCTTC (((.(((....))).))), the Tm in series [1] is 38.7 °C. The folding enthalpy in series [2] is -29.8 kcal/mol.
Taken in the same sequence, the figures for GAACAACGAAAGTTTTTC (((.(((....))).))) were 31.6 °C and -17.8 kcal/mol.
As for GAACAAGGAAACTCGTTC ((((.((....)).)))), in series [1], the Tm is 27 °C. Moreover, the folding enthalpy in series [2] is -16.4 kcal/mol.
For GAACAAGGAAACTTGTCC (.(((((....))))).), in series [1], the Tm is 31.3 °C. In addition, the folding enthalpy in series [2] is -15.4 kcal/mol.
Regarding GAACACGAAAGTGACTTC ((((((....)))..))), the Tm in series [1] turned out to be 35.4 °C. Further, the folding enthalpy in series [2] was -20.8 kcal/mol.
Take GAACACGAAAGTGCCTTC ((((((....)))..))): in series [1], the Tm stood at 32.9 °C. Also, the folding enthalpy in series [2] is -18.7 kcal/mol.
Taken in the same sequence, the figures for GAACACGAAAGTGGATTC ((((((....)))..))) were 39.8 °C and -18.6 kcal/mol.
On to GAACACGAAAGTGTATTC ((((((....)))..))), for which the Tm in series [1] is 33.6 °C. The folding enthalpy in series [2] is -9.83 kcal/mol.
Turning to GAACACGAAAGTGTTTTC ((((((....)))..))), the Tm in series [1] came to 49 °C. The folding enthalpy in series [2] was -15.1 kcal/mol.
The matching figures for GAACACGCGAAAGCGTTC (((..(((....)))))): 27.9 °C and -8.07 kcal/mol.
In the case of GAACACGGAAACATGTTC (((((.(....).))))), the Tm in series [1] is 35.1 °C. Moreover, the folding enthalpy in series [2] is -28 kcal/mol.
On to GAACACGGAAACGTGCTC ((.((((....)))).)), for which, in series [1], the Tm came to 43 °C. Further, in series [2], the folding enthalpy was -18.6 kcal/mol.
On to GAACAGGAAACTGTTC ((((((....)))))), for which, in series [1], the Tm worked out at 52.9 °C. In series [2], the folding enthalpy was -38.4 kcal/mol.
Consider GAACATCCGAAAGGATTC (((..(((....)))))), for which the Tm in series [1] is 26.3 °C. In series [2], the folding enthalpy is -11.7 kcal/mol.
Take GAACCACGAAAGTGATTC (((.(((....))).))): the Tm in series [1] turned out to be 43.7 °C. In series [2], the folding enthalpy is -23.9 kcal/mol.
Take GAACCACGAAAGTGCTTC (((.(((....))).))): the Tm in series [1] was found to be 32.3 °C. Also, in series [2], the folding enthalpy is -17.1 kcal/mol.
GAACCCCCGAAAGGGTTC (((..(((....)))))): the Tm in series [1] is 55 °C. For the same sequence, in series [2], the folding enthalpy was -24 kcal/mol.
Turning to GAACCCGAAAGGGAGTTC ((((((....)))..))), in series [1], the Tm was 40 °C. In series [2], the folding enthalpy is -13.7 kcal/mol.
On to GAACCCGAAAGGGGATTC ((((((....)))..))), for which the Tm in series [1] was determined as 42.9 °C. Also, the folding enthalpy in series [2] is -16.6 kcal/mol.
GAACCCGAAAGGGGTTTC ((((((....)))..))): the Tm in series [1] worked out at 46.9 °C. The folding enthalpy in series [2] was -11.6 kcal/mol.
Consider GAACCCGGAAACAGGTTC (((((.(....).))))), for which the Tm in series [1] came to 40 °C. Also, the folding enthalpy in series [2] was -25.9 kcal/mol.
Taken in the same sequence, the figures for GAACCCGGAAACGGGCTC ((.((((....)))).)) were 47.3 °C and -15.4 kcal/mol.
For GAACCGCGAAAGCGATTC (((.(((....))).))), the Tm in series [1] worked out at 47.8 °C. In series [2], the folding enthalpy was -24.8 kcal/mol.
For GAACCGCGAAAGCGTTC (((.(((....)))))), in series [1], the Tm was determined as 44 °C. In addition, the folding enthalpy in series [2] is -14.2 kcal/mol.
The matching figures for GAACCTGGAAACAAGTTC ((((.((....)).)))): 26.8 °C and -15.9 kcal/mol.
Take GAACGACGAAAGTCCTTC (((.(((....))).))): the Tm in series [1] is 31.3 °C. The folding enthalpy in series [2] was -14.3 kcal/mol.
In the case of GAACGAGGAAACTCGCTC ((.((((....)))).)), the Tm in series [1] was determined as 38.9 °C. Moreover, the folding enthalpy in series [2] was -20.5 kcal/mol.
With GAACGCGGAAACGCGCTC ((.((((....)))).)), the Tm in series [1] was 50.3 °C. Moreover, the folding enthalpy in series [2] is -15.1 kcal/mol.
Consider GAACGGCGAAAGCCATTC (((.(((....))).))), for which the Tm in series [1] stood at 44.2 °C. In addition, the folding enthalpy in series [2] was -16.8 kcal/mol.
As for GAACTACGAAAGTACTTC (((.(((....))).))), the Tm in series [1] was 25.9 °C. The folding enthalpy in series [2] is -9.53 kcal/mol.
Consider GAACTAGGAAACCAGTTC (((((.(....).))))), for which the Tm in series [1] is 33.9 °C. The folding enthalpy in series [2] was -28.3 kcal/mol.
The matching figures for GAACTAGGAAACTAGTTC (((((((....))))))): 53.8 °C and -40.2 kcal/mol.
As to GAACTCCGAAAGGAATTC (((.(((....))).))), in series [1], the Tm turned out to be 37.5 °C. Moreover, in series [2], the folding enthalpy was -25.9 kcal/mol.
As to GAACTCCGAAAGGATTC (((.(((....)))))), the Tm in series [1] turned out to be 37.1 °C. In addition, the folding enthalpy in series [2] is -17 kcal/mol.
The matching figures for GAACTCGAAAGAGTTC ((((((....)))))): 61.6 °C and -39.3 kcal/mol.
Take GAACTGCGAAAGCAATTC (((.(((....))).))): the Tm in series [1] stood at 36.7 °C. Besides, the folding enthalpy in series [2] was -21.7 kcal/mol.
On to GAACTGGAAACAGTTC ((((((....)))))), for which the Tm in series [1] was determined as 53.9 °C. Besides, the folding enthalpy in series [2] was -32.4 kcal/mol.
As for GAACTGGGAAACCAGTTC (((((((....))))))), in series [1], the Tm came to 61.7 °C. The folding enthalpy in series [2] was -40.7 kcal/mol.
GAACTTGGAAACAAGTTC (((((((....))))))): the Tm in series [1] amounted to 57.4 °C. Further, the folding enthalpy in series [2] is -39 kcal/mol.
Taken in the same sequence, the figures for GAAGACGAAAGTCAATTC ((((((....)))..))) were 32.9 °C and -15.5 kcal/mol.
On to GAAGACGAAAGTCATTTC ((((((....)))..))), for which, in series [1], the Tm stood at 23.9 °C. Further, the folding enthalpy in series [2] is -8.24 kcal/mol.
Taken in the same sequence, the figures for GAAGACGAAAGTCGCTTC ((((((....)))..))) were 47.1 °C and -22.6 kcal/mol.
On to GAAGATGAAAATCTTC ((((((....)))))), for which the Tm in series [1] is 48.4 °C. Also, the folding enthalpy in series [2] is -28.1 kcal/mol.
The matching figures for GAAGCACGAAAGTGTTC (((.(((....)))))): 36.1 °C and -13.4 kcal/mol.
For GAAGCCCCGAAAGGGTTC (((..(((....)))))), in series [1], the Tm is 36.9 °C. Moreover, in series [2], the folding enthalpy is -14.3 kcal/mol.
For GAAGCCCGAAAGGGATTC (((.(((....))).))), the Tm in series [1] worked out at 61.4 °C. Also, the folding enthalpy in series [2] was -42.4 kcal/mol.
For the sequence GAAGCCCGAAAGGGGTTC (((.(((....))).))), the Tm in series [1] stood at 67.7 °C. The folding enthalpy in series [2] was -36.8 kcal/mol.
Turning to GAAGCCCGAAAGGGTTC (((.(((....)))))), the Tm in series [1] came out at 47.7 °C. In addition, the folding enthalpy in series [2] is -16 kcal/mol.
Regarding GAAGCCGAAAGGCACTTC ((((((....)))..))), the Tm in series [1] was determined as 42.4 °C. In addition, the folding enthalpy in series [2] is -12 kcal/mol.
The matching figures for GAAGCCGAAAGGCCATTC ((((((....)))..))): 28 °C and -8.97 kcal/mol.
Regarding GAAGCCGAAAGGCCTTC ((((((....))).))), in series [1], the Tm was 48.8 °C. In addition, the folding enthalpy in series [2] was -16.2 kcal/mol.
As for GAAGCCGAAAGGCCTTTC ((((((....)))..))), in series [1], the Tm turned out to be 35.9 °C. Further, the folding enthalpy in series [2] was -9.88 kcal/mol.
Taken in the same sequence, the figures for GAAGCCGAAAGGCGCTTC ((((((....)))..))) were 56.2 °C and -14.1 kcal/mol.
Taken in the same sequence, the figures for GAAGCGACGAAAGTCTTC (((..(((....)))))) were 27.9 °C and -9.61 kcal/mol.
As to GAAGCGCGAAAGCGTTTC (((.(((....))).))), in series [1], the Tm was determined as 56 °C. In series [2], the folding enthalpy is -23.1 kcal/mol.
